ChEMBL document CHEMBL1212813, “alpha-Amino-3-hydroxy-5-methyl-4-isoxazolepropionic acid (AMPA) antagonists: from bench to bedside” (J Med Chem, 2010)
In brackets after ≈: the same amount, converted by molar mass.

Columns and labels:
Mus musculus [1] = assay: Anticonvulsant activity in po dosed mouse assessed as inhibition of MES-induced tonic seizures; type: functional
In short: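 Mice were dosed orally 2 h before maximal electroshock. The read-out was protection from tonic convulsions, and an ED50 was derived.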

[2] = Displacement of [3H]AMPA from AMPA receptor in rat cortical membrane; type: cell membranes
Rattus norvegicus = assay: Anticonvulsant activity in po dosed rat assessed as inhibition of MES-induced tonic seizures; type: functional
[3] = Solubility of the compound at pH 7.4; type: physicochemical; conditions: buffer
Glutamate NMDA receptor [4] = assay: Inhibition of NMDA receptor glutamate site from rat cortical membrane
Glutamate NMDA receptor [5] = assay: Inhibition of NMDA receptor glycine site from rat cortical membrane
[6] = Displacement of [3H]kainate from kainate receptor in rat cortical membrane; type: cell membranes
Mus musculus [7] = assay: Anticonvulsant activity in ip dosed mouse assessed as inhibition of MES-induced tonic seizures; type: functional
[8] = Displacement of [3H]AMPA from AMPA receptor in rat cortical membrane in presence of cyclothiazide; type: cell membranes
Homo sapiens = species on record: Homo sapiens; assay: Antiepileptic activity in human patient assessed as reduction in refractory partial seizures; type: functional; design: scale not given: the % may be the effect or the level left
Mus musculus [9] = assay: Anticonvulsant activity in ip dosed DBA2 mouse assessed as inhibition of sound-induced clonic seizures; type: functional
Mus musculus [10] = assay: Anticonvulsant activity in po dosed mouse assessed as inhibition of PTZ-induced seizures; type: functional
[11] = Antagonist activity at AMPA receptor in rat cortical membrane assessed as inhibition of AMPA-induced calcium accumulation; type: functional, cell membranes
[12] = Antagonist activity at AMPA receptor in rat cortical membrane assessed as inhibition of AMPA-induced membrane current; type: functional, cell membranes

CN1CCc2cc3c(cc2[C@H]1[C@@H]1OC(=O)c2c1ccc1c2OCO1)OCO3 [BICUCULLINE]
ED50 (Mus musculus [1]): 14.6 mg/kg

N#Cc1ccc2nc(O)c(O)nc2c1
Ki [2]: 5000 nM

O=C(O)CCS [MERCAPTOPROPIONIC ACID]
ED50 (Mus musculus [1]): 17.1 mg/kg

C1CCc2nnnn2CC1 [PENTYLENETETRAZOL]
ED50 (Mus musculus [1]): 16.8 mg/kg

O=c1[nH]c2cc([N+](=O)[O-])cc(CNCP(=O)(O)O)c2[nH]c1=O
ED50 (Rattus norvegicus): 5 mg/kg
IC50 [2]: 290 nM
solubility [3]: 6600 µg/mL (≈ 20 mM)
IC50 (Glutamate NMDA receptor [4]): 490 nM
IC50 (Glutamate NMDA receptor [5]): 1160 nM
IC50 [6]: 4200 nM

O=c1[nH]c2cc(-n3ccnc3)c([N+](=O)[O-])cc2[nH]c1=O [YM-90K]
Ki [2]: 84 nM
Ki (Glutamate NMDA receptor [4]): > 100000 nM
Ki [6]: 2200 nM

Oc1nc2ccc(-n3ccnc3)cc2nc1O
Ki [2]: 1600 nM

CN(C)S(=O)(=O)c1cc2c(N=O)c(O)[nH]c2c2c1CCCC2
ED50 (Mus musculus [7]): 30 mg/kg
IC50 [6]: 81000 nM
IC50 [8]: 150 nM

N#Cc1ccccc1-c1cc(-c2ccccn2)cn(-c2ccccc2)c1=O [PERAMPANEL]
ED50 (Mus musculus [1]): 1.6 mg/kg
Activity (Homo sapiens): 40%
ED50 (Mus musculus [9]): 0.47 mg/kg
ED50 (Mus musculus [10]): 0.94 mg/kg
IC50 [11]: 93 nM

CCC1(C)CC(=O)NC(=O)C1 [BEMEGRIDE]
ED50 (Mus musculus [1]): 23.9 mg/kg

CN1CCC[C@H]1c1cccnc1 [NICOTINE]
ED50 (Mus musculus [1]): 22.7 mg/kg

CN(C)CCOc1ccccc1-c1nc(-c2ccccc2)no1 [IRAMPANEL]
IC50 [12]: 8500 nM
ED50 (Mus musculus [9]): 23.4 mg/kg

O=P(O)(O)CNCc1cc(Br)cc2nc(O)c(O)nc12
IC50 [2]: 2400 nM

O=[N+]([O-])c1ccc2nc(O)c(O)nc2c1
Ki [2]: 2000 nM
